Bioassay records (PubChem)
Only some compounds are listed: those with a hit (about 1.3% of all), similar ones and a draw of the others.
NS3 helicase inh: inhibitors of HCV NS3 helicase, primary screen, biochemical, Cy5 molecular beacon fluorescence; actives 0.56% (n = 290,000); AID 1800, 2009; inhibition, % at 10.9 µM; Hepatitis C virus NS3 helicase; NS3 helicase DNA unwinding;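 active means inhibition above the mean of all tested compounds plus 3 SD, set per campaign, cut at about 35% in these data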;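 further: 0% = DMSO wells and 100% = thioflavine S control wells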
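Measured by: Cy5 fluorescence, 0 and 60 min reads / Assay system: NS3 helicase fragment of HCV / Control set: low DMSO, high thioflavine S at 110 µM / Times: 1 h reaction at 25 °C, ATP-initiated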
TbMetRS inhib: T. brucei MetRS inhibitors, primary screen, biochemical, luminescence. methionyl-tRNA synthetase (Trypanosoma brucei brucei). purified T. brucei MetRS, ATP depletion, Kinase-Glo luminescence. inhibition, % at 11.9 µM. actives 0.4% (n = 360,000). AID 624268, 2012;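 active means inhibition above a per-plate cutoff of the control wells' mean inhibition plus 3 SD, cut at about 5.5% in these data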;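 further: 0% = DMSO wells median and 100% = median of wells with control inhibitor compound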
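Dosing: 11.9 µM compound single dose, 0.9% DMSO; Assay system: purified T. brucei MetRS enzyme; Measured by: Kinase-Glo luciferase luminescence reporting remaining unconsumed ATP; Schedule: 15 min plus 2 h at 25 °C.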
core dimer inh: inhibitors of HCV core protein dimerization, primary screen, biochemical, TR-FRET, high-throughput; TR-FRET GST/Flag-core106 dimerization, 1536-well; inhibition, % at 5 µM; actives 0.33% (n = 300,000);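 active means inhibition above the mean of all tested compounds plus 3 SD, set per screening campaign, cut at about 45% in these data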
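Material: GST/Flag-tagged HCV core106 proteins. Incubation: 4 h, 22.5 °C incubation. Read-out basis: inhibition (%) from 671 over 617 nm ratio. Measured by: TR-FRET, excitation 340 nm, emission 617 and 671 nm.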
Hep lipid drop: inhibitors of hepatocyte lipid droplet formation, primary screen, imaging, high-throughput imaging, BODIPY stain. AML12 mouse hepatocytes, oleate lipid droplets. actives 0.4% (n = 240,000). inhibition, % at 6.5 µM;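 active means lipid droplet intensity inhibited by at least 50%, with more than 500 cells counted; inconclusive means wells with under 300 cells, treated as cytotoxic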
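Assay system: AML12 mouse liver cells | Compound: 6.5 µM single-point dosing | Schedule: Overnight exposure | Technique: Fluorescence imaging, 20x objective, two fields per well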
NS3 hel confirm: HCV NS3 helicase inhibitors, retest, confirmation, biochemical, Cy5 molecular beacon fluorescence, triplicate; shares compounds with NS3 helicase inh; NS3 helicase DNA unwinding; inhibition, % at 10.9 µM; actives 31% (n = 1,600);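 active means inhibition above the mean of all tested compounds plus 3 SD, cutoff set per campaign, cut at about 36% in these data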
DNA FID counter: compounds displacing fluorescent DNA intercalator, artefact control for HCV NS3 helicase inhibitor project, biochemical, FID fluorescence, triplicate. shares compounds with NS3 helicase inh. DNA fluorescent intercalator displacement. inhibition, % at 7.9 µM. actives 4% (n = 1,600); in the data active means inhibition above about 37%;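 further: 0% = vehicle and 100% = reference compound; higher means more displacement of ethidium bromide from the DNA hairpin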
An asterisk follows results filed as active; u = inconclusive; x = no result given.

SMILES	NS3 helicase inh	TbMetRS inhib	core dimer inh	Hep lipid drop	NS3 hel confirm	DNA FID counter
O=C(NCc1nc2ccccc2[nH]1)c1ccc(S(=O)(=O)N2CCCC2)cc1	-10	2	-1	15	x	x
Cc1cc(S(=O)(=O)N2CCCCC2)c(C)s1	67*	0	-9	-2	-10	-5
COC(=O)c1ccc(Cn2nnc3c(=O)[nH]c(C4CCCN(S(=O)(=O)c5cccc(Cl)c5)C4)nc32)cc1 (stereo not drawn)	38*	0	32	-42	-3	-40
NN1C(=O)/C(=C\c2ccco2)SC1=S	38*	1	-2	-2	-12	-1
Clc1cccc(C2Nc3cccc4cccc(c34)N2)c1	55*	0	47*	-4	-10	13
CCOC(=O)c1c(N2C(=O)Nc3ccccc3N2O)sc2c1CCCCC2	47*	0	16	6	75*	-13
CC(=O)C1=C(O)C(=O)N(c2ccc(Br)cc2)C1c1ccc(Cl)cc1 (stereo not drawn)	37*	0	9	11	80*	1
COc1cc(/C=C2\SC(=S)N(N(C)c3ccccc3)C2=O)ccc1O	-7	0	0	-10	x	x
CCOc1ccc(NC(=O)CC2SC(=O)N(c3ccccc3)C2=O)cc1 (stereo not drawn)	38*	0	2	2	-13	9
COCCCN1C(=O)C(CC(=O)NCCCCc2ccccc2)CC(C(=O)N2CCOCC2)=C1C (stereo not drawn)	x	0	x	x	x	x
O=C(C[C@H]1C(=O)N(C2CCCCC2)C[C@@H]1Cc1ccccc1)Nc1ccccc1	37*	0	7	x	-16	-28
Cc1ccc(C2=NC(=O)/C(=C/c3cc(O)c(O)c(Br)c3)S2)cc1	53*	1	x	16	-17	6
CCCCCCc1nc(C(N)=O)c2[nH]c(=O)n(-c3ccccc3F)c2n1	9	-1	15	-1	x	x
O=C(C(O)c1ccccc1)N1CCN(S(=O)(=O)c2ccc(C(F)(F)F)cc2)CC1 (stereo not drawn)	x	-1	x	x	x	x
c1cc(-c2ccc(CN3CCOCC3)cc2)n2ccnc2c1	x	0	x	x	x	x
O=C(Nc1ccccc1)C1=C(O)CC(c2ccoc2)CC1=Nc1ccccc1 (stereo not drawn)	41*	-1	18	-2	-7	10
CCCCC1(C)OC(=O)C(=Cc2ccc(-c3ccc(Cl)c(C(=O)O)c3)o2)C(=O)O1 (stereo not drawn)	67*	0	7	0	77*	-9
CCCN1CCN(CCCNC(=O)CN2C(=O)c3cccnc3Oc3ccc(C)cc32)CC1	7	0	-13	8	x	x
COc1cc(-c2ccc3oc(-c4ccsc4)c(C#CC4(O)CCCCC4)c3c2)cc(OC)c1OC	x	0	-7	x	x	x
CC(=O)Nc1ccc(S(=O)(=O)C(C#N)c2nc3ccccc3nc2NCCCO)cc1 (stereo not drawn)	2	0	-2	-5	x	x
Fc1nc(F)c(F)c(NCCCNc2c(F)c(F)nc(F)c2F)c1F	52*	0	1	-13	-8	16
O=c1[nH]nc2c3ccccc3occ1-2	x	0	x	x	x	x
CC(C)CC[n+]1ccn(-c2nc3ccccc3nc2[N-]S(=O)(=O)c2ccccc2)c1	-2	0	2	x	x	x
C=CCSc1n[nH]c(-c2ccc(OC)cc2)n1	39*	-1	-3	5	-17	-2
O=C(Cn1cnc2sc(-c3ccccc3)cc2c1=O)NCc1ccccc1	1	-1	4	-2	x	x
SMILES	NS3 helicase inh	TbMetRS inhib	core dimer inh	Hep lipid drop	NS3 hel confirm	DNA FID counter
CSc1ccc(CNC(=O)C2(C)CCCN2CC(C)C)cc1 (stereo not drawn)	x	0	x	x	x	x
CCc1nnc(NC(=O)c2cc(-c3ccco3)nc3ccccc23)s1	38*	0	73*	-7	-9	-7
Cc1cc(NS(=O)(=O)c2ccc(NC(=O)CCc3ccccc3)cc2)no1	41*	0	4	x	-31	-13
COc1ccccc1-c1cc(C(=O)N2CCc3ccccc3C2)c2ccccc2n1	37*	x	24	x	-17	-41
COc1ccc(C2=Nc3cccc4cccc(c34)N2)cc1	6	0	-1	x	x	x
Cc1c(Cl)cccc1NC(=O)COC(=O)c1c2c(nc3ccccc13)CCN(Cc1ccccc1)C2	-22	-1	12	-13	x	x
CCOC(=O)c1cc(-c2ccc(/C=C3/C(=O)NC(=O)C(C#N)=C3C)o2)ccc1Cl	50*	0	26	x	71*	75*
C=COC(=O)CSc1nc(-c2cccs2)ccc1C#N	48*	-1	-2	x	-13	6
CCOC(=O)CN1C(=O)S/C(=C/c2ccc(OCc3ccc(C(=O)O)cc3)cc2)C1=O	42*	0	8	0	32	-8
O=c1c2ccccc2oc2cc(OCc3cccc(F)c3)cc(O)c12	37*	-1	x	-6	-11	17
CC(=O)c1ccc(N2CCN(C(=O)CNC(=O)c3ccc(Br)o3)CC2)cc1	x	0	x	x	x	x
COc1ccc(-c2cc(C(=O)OCC(=O)c3cccc([N+](=O)[O-])c3)c3cc(C)ccc3n2)cc1	-7	-1	0	3	x	x
NC(=O)CSc1nnc(-c2ccncc2)n1-c1ccc(Cl)cc1	3	0	6	-1	x	x
CC(=O)c1sc2nc(-c3ccco3)ccc2c1N	68*	1	2	-9	46*	15
Cc1scc(C(=O)N/N=C/c2ccc([N+](=O)[O-])o2)c1C	43*	0	-6	6	-12	9
CSCC[C@H](NC(=O)COc1cc2c(c3oc(=O)c(C)c(C)c13)CCC(C)(C)O2)C(=O)O	15	0	3	2	x	x
CCOC(=O)C(=CNc1ccccc1Cl)C(=O)OCC	1	0	x	16	x	x
COc1ccc(N2CCN(Cc3nc4scc(-c5cccs5)c4c(=O)[nH]3)CC2)cc1	-6	0	-7	6	x	x
CCOC(=O)n1c(=O)n(C)c2ccc(Br)cc21	112*	-1	-1	6	-3	6
CS(=O)(=O)N1CCN(C2C3CC4CC(C3)CC2C4)CC1 (stereo not drawn)	-7	0	0	-3	x	x
Cc1cc(C)nc(NC(=O)c2cc([N+](=O)[O-])cc([N+](=O)[O-])c2)n1	7	-1	-14	4	x	x
